Bioassay records as filed in PubChem.
Only some compounds are listed: those with a hit (about 27% of all), similar ones and a draw of the others.
CYP2C19 inh: inhibitors of human CYP2C19. P33261. CYP2C19 Supersomes, luciferin-H EGE luminescence, 30 min. inhibition, % at 5 µM. 96,000 tested, 21% active. AID 778;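 active = CYP2C19 inhibition above a set limit at 5 µM in the primary screen, cut at about 50% in these data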;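 note: plate controls were negative control wells for no effect and 2.5 mM tranylcypromine positive control for full effect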
HIV Rev-RRE inh: HIV Rev-RRE protein-RNA interaction inhibition; Rev peptide-RRE RNA binding, FRET; inhibition, % at 8 µM; P05866; 97,000 tested, 0.79% active;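 active = inhibition above the screen-wide mean plus 3 SD, cut at about 35% in these data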;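 note: 0% = median DMSO wells and 100% = median Neomycin B control wells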
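System: Cy5-labelled duplex RRE RNA binding fluorescein-labelled HIV Rev peptide; Signal: fluorescein-to-Cy5 FRET, 480 nm excitation; Also added: labelled Rev peptide; Compound: one concentration, 8 µM nominal; Buffer or medium: HEPES pH 7.5 salt buffer with EDTA; Read-out: % inhibition of FRET ratio versus controls; Schedule: 5 min preincubation and 15 min binding, 25 °C.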
Cav3 T inh: blocks human Cav3.2 T-type calcium channel; B-score at 10 µM; 100,000 tested, 4% active; O95180; Cav3.2-expressing cells, Fluo-4 calcium fluorescence FDSS; active compounds read low;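 active = single-dose well whose peak fluorescence ratio is a statistical outlier from its plate by either plate-standardised score or position-corrected B-score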
CYP2C9 act: activators of human CYP2C9 | P11712 | recombinant CYP2C9, luciferin-H conversion, luminescence; active compounds read high; factor 1 = untreated enzyme, 0 = blocked | activation factor at 5 µM | 96,000 tested, 1.4% active | AID 1024;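 active = activation factor of 2 or more for CYP2C9 at a 5 µM dose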;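 note: 0 = sulfaphenazole-blocked wells and 1 = vehicle-only wells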
Target sequence (P11712 whole entry, looked up): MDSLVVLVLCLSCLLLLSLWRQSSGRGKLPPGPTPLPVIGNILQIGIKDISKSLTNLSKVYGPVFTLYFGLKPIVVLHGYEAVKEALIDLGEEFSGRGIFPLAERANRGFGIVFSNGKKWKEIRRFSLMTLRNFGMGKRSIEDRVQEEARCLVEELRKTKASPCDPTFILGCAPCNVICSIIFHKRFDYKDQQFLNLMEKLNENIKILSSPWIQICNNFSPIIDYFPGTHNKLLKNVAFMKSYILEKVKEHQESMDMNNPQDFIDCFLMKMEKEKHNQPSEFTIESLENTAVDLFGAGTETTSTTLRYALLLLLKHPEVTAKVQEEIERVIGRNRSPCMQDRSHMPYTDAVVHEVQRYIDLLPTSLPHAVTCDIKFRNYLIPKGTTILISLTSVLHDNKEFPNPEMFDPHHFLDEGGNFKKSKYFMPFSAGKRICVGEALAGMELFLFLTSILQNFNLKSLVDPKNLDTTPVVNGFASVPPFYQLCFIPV
CYP2C9 inhib: human CYP2C9 inhibition; P11712; CYP2C9 Supersomes, luciferin-H conversion, luminescence; inhibition, % at 5 µM; 96,000 tested, 20% active;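 active = blocking of liver enzyme CYP2C9 beyond about 50% at 5 µM, limit read from the data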
CYP2C19 activ: activators of human cytochrome P450 2C19 | recombinant CYP2C19, luciferin-H EGE luminescence; active compounds read high; 0 = fully inhibited enzyme, 1 = untreated enzyme | activation factor at 5 µM | 96,000 tested, under 10 active;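 active = activation factor of at least 2 at 5 µM in the primary screen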;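 note: 0 = wells with 2.5 mM tranylcypromine and 1 = vehicle-only wells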
* hit, by the source's call; nt = no result given.

SMILES	CYP2C19 inh	HIV Rev-RRE inh	Cav3 T inh	CYP2C9 act	CYP2C9 inhib	CYP2C19 activ
Cc1csc(NC(=O)CSc2nc(C)cs2)n1	58*	-3	0.17	0.9	14	0.4
CCOC(=O)N1CCN(C(=O)Cn2ccc3c(OC)cccc3c2=O)CC1	nt	nt	0.51	nt	nt	nt
O=C(Nc1cccc(O)c1)c1cc(-c2ccco2)on1	16	5	nt	2*	-104	0.8
O=C(COC(=O)CCOc1ccccc1)NCc1ccco1	9	-2	nt	0.6	38	0.9
CCOc1ccc(CN(C)CC(=O)c2c(N)n(Cc3ccccc3)c(=O)n(CC)c2=O)cc1OC	-16	9	1.2	1.3	-31	1.2
COc1cc(C2Nc3cc(Cl)c(S(N)(=O)=O)cc3S(=O)(=O)N2)ccc1OCc1ccccc1 (configuration not stated)	66*	0	-1.1	0.3	70*	0.3
Cc1ccc(C)c(S(=O)(=O)NCc2cccnc2)c1	nt	0	-0.14	nt	nt	nt
O=C(CSc1nnc(-c2ccc(Cl)s2)o1)N1CCOCC1	-4	2	nt	1.1	-10	1
Cc1ccc(NC(=O)C2CCCN2S(=O)(=O)c2ccc(F)cc2)c(C)c1 (configuration not stated)	44	3	0.27	0.7	29	0.6
CC(C)CNC(=O)CSc1nnc(-c2cccc(S(=O)(=O)N3CCCCC3)c2)o1	26	8	1.1	0.5	45	0.7
COc1ccc(C2C3=C(CC(C)(C)CC3=O)Nc3cc4c(cc32)OCO4)cc1 (configuration not stated)	32	2	-0.59	0.3	70*	0.7
Cc1cc2nc(C)n(CCCNC(=O)Nc3cccc4ccccc34)c2cc1C	46	-9	-0.69	0.4	57*	0.5
CCC(Oc1ccccc1)C(=O)N1CCN(c2ccccn2)CC1 (configuration not stated)	79*	7	-1.1	0.1	85*	0.2
CCOC(=O)CSc1nnc(CNC(=O)c2cc(OC)c(OC)c(OC)c2)n1C	-16	-2	-2.1	1.1	-8	1.2
COc1ccc(-c2nn(C)c3sc(C(=O)NCc4ccco4)cc23)cc1OC	-7	nt	0.055	1	2	1.1
CCOC(=O)CCCNC(=O)COC(=O)c1cccc(C)c1O	67*	nt	-1.1	0.5	47	0.3
CC(C)CCN(C)c1ccc(/C=N/n2cnnc2)cc1	99*	4	-1.1	0	95*	0
Cc1ccc(OCc2nc(C#N)c(N3CCN(Cc4ccccc4)CC3)o2)cc1	68*	0	-5.9*	0.2	84*	0.3
COc1cc(C(=O)NCCc2cn3ccccc3n2)cc(OC)c1OC	7	-1	0.04	0.9	13	0.9
CCCCN1C2CCCC1CC(NC(=O)C1CCCCC1)C2 (configuration not stated)	nt	6	-0.049	nt	nt	nt
N#CC1=C(Nc2ccc(Br)cc2)CCC1	12	1	-3	1	1	0.9
O=C(CCC1COc2ccccc2O1)Nc1cccnc1 (configuration not stated)	81*	-1	1	0.5	45	0.2
Cc1nc(N2CCN(c3ccccc3)CC2)c2c3c(sc2n1)CCC3	95*	nt	nt	0.1	94*	0.1
CCOC(=O)c1ccc(NC(=O)CCNS(=O)(=O)c2ccc3c(c2)oc(=O)n3C)cc1	10	nt	-2.9	1.3	-30	0.9
CC(=O)N1CCN(c2nc(-c3ccco3)c3c(c2C#N)CC(C)(C)SC3)CC1	47	5	-0.54	0.2	78*	0.5
SMILES	CYP2C19 inh	HIV Rev-RRE inh	Cav3 T inh	CYP2C9 act	CYP2C9 inhib	CYP2C19 activ
O=C(Nc1nnc(CC(=O)N2CCOCC2)s1)C1COc2ccccc2O1 (configuration not stated)	-22	6	0.0066	1.2	-25	1.2
Cc1cccc(N2C(=O)CC(N3CCOCC3)C2=O)c1 (configuration not stated)	17	nt	0.16	1.1	-13	0.8
O=C(NCc1cccnc1)c1noc2c1CCCC2	67*	nt	-0.0097	1.1	-8	0.3
CCOC(=O)C1=C(C)NC(=O)NC1c1c(C)nn(-c2ccccc2)c1Cl (configuration not stated)	30	nt	3	0.5	46	0.7
CCOc1ccccc1NS(=O)(=O)N(C)C	-13	1	0.5	1.7	-72	1.1
c1ccc2[nH]c(SN3CCOCC3)nc2c1	-17	3	-0.0072	1.1	-12	1.2
O=C(CCC(=O)OCC(=O)c1cccc([N+](=O)[O-])c1)Nc1ccccc1Cl	-7	2	1	1.2	-16	1.1
Cc1cc(=O)n2nc(N3CCCC(C(=O)N4CCc5ccccc54)C3)sc2n1 (configuration not stated)	21	6	1.6	0.4	58*	0.8
